This is an account of results in ChEMBL document CHEMBL1150415 (J Med Chem, 2008).

One data set concerns Blood. Kind of data set: Inhibition of TXB2 production in Sprague-Dawley rat whole blood. Format: functional, tissue-based. In a few lines: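 Rat whole blood stimulated with calcium ionophore A23187 at 5 µM, with thromboxane B2 measured. Each run gives the mean of triplicate assays, and values come from at least two runs.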
Data set [1] can be described thus: Ratio of AUC in Sprague-Dawley rat at 25 mg/kg, po to IC50 for TXB2 production in Sprague-Dawley rat whole blood. Format: functional.
Data set [2] can be described thus: Plasma concentration in collagen-induced arthritis mouse model at 100 mg/kg, po twice daily after 1.5 hrs. The format is ADME, organism-based. Also noted: dose 100 mg/kg, route oral.
The nature of data set [3]: Inhibition of cytosolic phospholipase A2alpha by GLU micelle assay. In a few lines:
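Micellar assay with 7-hydroxycoumarinyl-γ-linolenate (GLU) substrate, presenting inhibitor and substrate to the enzyme in high-lipid micelles. Each run gives the mean of duplicate assays, and values come from at least two runs.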

Data set [4] relates to Rattus norvegicus. The data set is described as follows: Inhibition of carrageenan-induced paw edema in po dosed Sprague-Dawley rat administered 2 hrs before carrageenan challenge. Format: functional.
In data set [5] the test system is Rattus norvegicus. The data set is described as follows: Inhibition of PGE2 production in carrageenan-stimulated orally dosed rat air pouch model after 6 hrs. The format is functional. Conditions: po. The procedure, abridged:
(§1)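 Carrageenan was injected into a preformed air pouch 2 h after oral drug. Pouch contents were removed 6 h later and PGE2 was quantified.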

Data set [6] concerns Rattus norvegicus. The data set is described as follows: Inhibition of PGE2 production in carrageenan-stimulated rat air pouch model at 5 mg/kg, po after 6 hrs. Format: functional. In a few lines:
as §1

In another data set the test system is Mus musculus. The data set is described as follows: Plasma concentration in collagen-induced arthritis mouse model at 100 mg/kg, po twice daily after 12 to 14 hrs. Conditions: in vivo. Also noted: dose 100 mg/kg, route oral. The format is ADME, organism-based.

Structures are written as SMILES.

For orientation: IC50 means the concentration that inhibits the measured activity by half. As a reminder, the ED50 is the dose that gives a 50% effect, or the effect in half of the subjects. Lower therefore signals greater potency. Usually inhibition in vivo stands for the drop in the measured response relative to a control, in per cent. A higher inhibition in vivo goes with a response far below the control. Regarding `O=C(O)c1ccc(OCCc2c(CCNS(=O)(=O)Cc3ccc(Cl)c(Cl)c3)n(C(c3ccccc3)c3ccccc3)c3ccc(Cl)cc23)cc1` [ECOPLADIB], the results for the IC50 (in the data set on Blood; in data set [3]) were 160 nM and 150 nM, respectively. Further, the Ratio in data set [1] stood at 18 h. In data set [2], the concentration at 1.5 h is 4080 ng/mL. In addition, the 50% effective dose (ED50) was found to be 40 mg/kg in the data set with Rattus norvegicus [4] and 10 mg/kg with Rattus norvegicus [5]. Further, the inhibition in vivo at 5 mg/kg with Rattus norvegicus [6] is below 10%. In addition, the Cp in the data set on Mus musculus was 531 ng/mL.
